Assay results from ChEMBL document CHEMBL3792308, “Synthesis and Evaluation of 2,6-Modified Purine 2'-C-Methyl Ribonucleosides as Inhibitors of HCV Replication” (ACS Med Chem Lett, 2016).

Experiments:
[1] = Cytotoxicity against human PBMC after 6 days by trypan blue exclusion assay; format: cell-based; settings: PBMC (peripheral blood mononuclear cells)
[2] = Cytotoxicity against human CEM cells after 6 days by trypan blue exclusion assay; format: cell-based; settings: CEM (CCRF-CEM) cells
[3] = Cytotoxicity against human HuH7 cells infected with HCV assessed as reduction in cellular rRNA level after 96 hrs by qRT-PCR analysis; format: cell-based, Huh-7
Summary of the method: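 Huh7 toxicity was read in the same wells as the replicon assay, by extracting and amplifying cellular rRNA alongside HCV RNA.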

Hepatitis C virus = assay: Antiviral activity against HCV infected in HuH7 Clone B cells assessed as inhibition of viral replication after 5 days by RT-PCR method; format: functional, organism-based, Hepacivirus hominis; settings: 120 h
Summary of the method: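 Huh7 cells carrying a subgenomic HCV replicon; HCV RNA extracted and amplified to measure replication inhibition. Tested up to 10 μM, and EC50 and EC90 are reported.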

[4] = Cytotoxicity against African green monkey Vero cells after 3 days by hemocytometry; format: cell-based; settings: chlorocebus sabaeus
[5] = Drug metabolism in human HuH7 cells assessed as nucleoside triphosphate derivative formation at 50 uM after 4 hrs by LC-MS/MS analysis; format: ADME, cell-based; settings: huh-7, 4 h
Summary of the method: (§1)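 Huh7 cells incubated with 50 μM compound for 4 h at 37 °C, then washed with phosphate-buffered saline. Intracellular metabolites extracted with 70% ice-cold methanol in water and identified by LC–MS/MS, with nucleoside mono-, di- and triphosphate levels quantified.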

[6] = Drug metabolism in human HuH7 cells assessed as nucleoside monophosphate derivative formation at 50 uM after 4 hrs by LC-MS/MS analysis; format: ADME, cell-based; settings: huh-7, 4 h; summary of the method: as §1
[7] = Drug metabolism in human HuH7 cells assessed as nucleoside diphosphate derivative formation at 50 uM after 4 hrs by LC-MS/MS analysis; format: ADME, cell-based; settings: huh-7, 4 h; summary of the method: as §1

SMILES | CC50 at 144 h [1] [µM] | CC50 at 144 h [2] [µM] | CC50 at 96 h [3] [µM] | EC50 (Hepatitis C virus) [µM] | EC90 (Hepatitis C virus) [µM] | CC50 at 72 h [4] [µM] | Drug metabolism [5] | Drug metabolism [6] | Drug metabolism [7]
COc1nc(O)nc2c1ncn2[C@@H]1O[C@H](CO)[C@@H](O)[C@@]1(C)O | > 100 | > 100 | > 10 | > 10 | > 10 | > 100 | – | – | –
CCOC(=O)[C@H](C)NP(=O)(OC[C@H]1O[C@@H](n2cnc3c(OC)nc(Cl)nc32)[C@](C)(O)[C@@H]1O)Oc1ccccc1 (stereo partly drawn) | > 100 | > 100 | > 10 | 6.3 | 9.9 | > 100 | – | – | –
COc1nc(N)nc2c1ncn2[C@@H]1O[C@H](COP(=O)(N[C@@H](C)C(=O)OCC(C)(C)C)Oc2cccc3ccccc23)[C@@H](O)[C@@]1(C)O (stereo partly drawn) [BMS-986094] | 4.5 | 8 | 0.8 | 0.02 | 0.04 | 14 | – | – | –
C=C(OCC)c1nc(N)nc2c1ncn2[C@@H]1O[C@H](CO)[C@@H](O)[C@@]1(C)O | > 100 | > 100 | > 10 | > 10 | > 10 | > 100 | – | – | –
C[C@@]1(O)[C@H](O)[C@@H](CO)O[C@H]1n1cnc2c(N)nc(N=[N+]=[N-])nc21 | > 100 | > 100 | > 10 | > 10 | > 10 | > 100 | – | – | –
C=C(OCC)c1nc(N)nc2c1ncn2[C@@H]1O[C@H](COP(=O)(N[C@@H](C)C(=O)OCC)Oc2ccccc2)[C@@H](O)[C@@]1(C)O (stereo partly drawn) | > 100 | > 100 | > 10 | > 10 | > 10 | > 100 | – | – | –
CCOC(=O)[C@H](C)NP(=O)(OC[C@H]1O[C@@H](n2cnc3c(OC)nc(ONC(=O)OCc4ccccc4)nc32)[C@](C)(O)[C@@H]1O)Oc1ccccc1 (stereo partly drawn) | > 100 | 24 | > 33 | 4.1 | 9.2 | > 100 | – | – | –
CCOC(=O)[C@H](C)NP(=O)(OC[C@H]1O[C@@H](n2cnc3c(N=[N+]=[N-])nc(N)nc32)[C@](C)(O)[C@@H]1O)Oc1ccccc1 (stereo partly drawn) | > 100 | > 100 | > 10 | 2.4 | 7.7 | > 100 | – | – | –
COc1nc(Cl)nc2c1ncn2[C@@H]1O[C@H](CO)[C@@H](O)[C@@]1(C)O | > 100 | > 100 | > 10 | > 10 | > 10 | > 100 | – | – | –
C[C@@]1(O)[C@H](O)[C@@H](CO)O[C@H]1n1cnc2c(N)nc(Cl)nc21 | > 100 | > 100 | > 10 | > 10 | > 10 | > 100 | – | – | –
CCOC(=O)[C@H](C)NP(=O)(OC[C@H]1O[C@@H](n2cnc3c(NOC)nc(N)nc32)[C@](C)(O)[C@@H]1O)Oc1ccccc1 (stereo partly drawn) | > 100 | 32 | > 10 | 0.3 | 1 | > 100 | – | – | –
CONc1nc(N)nc2c1ncn2[C@@H]1O[C@H](CO)[C@@H](O)[C@@]1(C)O | > 100 | > 100 | > 10 | > 10 | > 10 | > 100 | – | – | –
C[C@@]1(O)[C@H](O)[C@@H](CO)O[C@H]1n1cnc2c(N)nc(O)nc21 | > 100 | > 100 | > 10 | > 10 | > 10 | > 100 | – | – | –
CC(C)(CO)C(=O)SCCOP(=O)(NCc1ccccc1)OC[C@H]1O[C@@H](n2cnc3c(=O)[nH]c(N)nc32)[C@](C)(O)[C@@H]1O (stereo partly drawn) | > 100 | > 100 | > 100 | 0.3 | 0.9 | > 100 | – | – | –
CCOP(=O)(OCC)c1nc(N)nc2c1ncn2[C@@H]1O[C@H](CO)[C@@H](O)[C@@]1(C)O | > 100 | > 100 | > 10 | > 10 | > 10 | > 100 | – | – | –
COc1nc(ONC(=O)OCc2ccccc2)nc2c1ncn2[C@@H]1O[C@H](CO)[C@@H](O)[C@@]1(C)O | > 100 | > 100 | > 10 | > 10 | > 10 | > 100 | – | – | –

SMILES | CC50 at 144 h [1] [µM] | CC50 at 144 h [2] [µM] | CC50 at 96 h [3] [µM] | EC50 (Hepatitis C virus) [µM] | EC90 (Hepatitis C virus) [µM] | CC50 at 72 h [4] [µM] | Drug metabolism [5] | Drug metabolism [6] | Drug metabolism [7]
C[C@@]1(O)[C@H](O)[C@@H](CO)O[C@H]1n1cnc2c(NO)nc(N)nc21 | > 100 | > 100 | > 10 | 0.3 | 5.5 | > 100 | – | – | –
CCOC(=O)[C@H](C)NP(=O)(OC[C@H]1O[C@@H](n2cnc3c(N)nc(ONC(=O)OCc4ccccc4)nc32)[C@](C)(O)[C@@H]1O)Oc1ccccc1 (stereo partly drawn) | > 100 | > 100 | > 33 | 4.8 | 10 | > 100 | – | – | –
C[C@@]1(O)[C@H](O)[C@@H](CO)O[C@H]1n1cnc2c(ONC(=O)OCc3ccccc3)nc(N)nc21 | > 100 | > 100 | > 10 | 2.4 | 8 | > 100 | – | – | –
C[C@@]1(O)[C@H](O)[C@@H](CO)O[C@H]1n1cnc2c(N=[N+]=[N-])nc(N)nc21 | > 100 | > 100 | > 10 | > 10 | > 10 | > 100 | – | – | –
CCOC(=O)[C@H](C)NP(=O)(OC[C@H]1O[C@@H](n2cnc3c(N)nc(OC)nc32)[C@](C)(O)[C@@H]1O)Oc1ccccc1 (stereo partly drawn) | > 100 | > 100 | > 10 | 1 | 2.8 | > 100 | metabolite_detected | metabolite_detected | metabolite_detected
COc1nc(N)c2ncn([C@@H]3O[C@H](CO)[C@@H](O)[C@@]3(C)O)c2n1 | > 100 | > 100 | > 10 | > 10 | > 10 | > 100 | – | – | –
CCOC(=O)[C@H](C)NP(=O)(OC[C@H]1O[C@@H](n2cnc3c(N)nc(NOC)nc32)[C@](C)(O)[C@@H]1O)Oc1ccccc1 (stereo partly drawn) | > 100 | > 100 | > 10 | > 10 | > 10 | 18 | – | – | –
COc1nc(OC)c2ncn([C@@H]3O[C@H](CO)[C@@H](O)[C@@]3(C)O)c2n1 | > 100 | > 100 | > 10 | > 10 | > 10 | > 100 | – | – | –
CCOC(=O)[C@H](C)NP(=O)(OC[C@H]1O[C@@H](n2cnc3c(OC)nc(OC)nc32)[C@](C)(O)[C@@H]1O)Oc1ccccc1 (stereo partly drawn) | > 100 | > 100 | > 10 | > 10 | > 10 | > 100 | – | – | –
CCOC(=O)[C@H](C)NP(=O)(OC[C@H]1O[C@@H](n2cnc3c(N)nc(O)nc32)[C@](C)(O)[C@@H]1O)Oc1ccccc1 (stereo partly drawn) | > 100 | > 100 | > 10 | > 10 | > 10 | > 100 | – | – | –
CCOC(=O)[C@H](C)NP(=O)(OC[C@H]1O[C@@H](n2cnc3c(N)nc(Cl)nc32)[C@](C)(O)[C@@H]1O)Oc1ccccc1 (stereo partly drawn) | > 100 | > 100 | > 10 | 1.7 | 5.3 | > 100 | – | – | –
CCOC(=O)[C@H](C)NP(=O)(OC[C@H]1O[C@@H](n2cnc3c(P(=O)(OCC)OCC)nc(N)nc32)[C@](C)(O)[C@@H]1O)Oc1ccccc1 (stereo partly drawn) | > 100 | > 100 | > 10 | > 10 | > 10 | > 100 | – | – | –
CONc1nc(N)c2ncn([C@@H]3O[C@H](CO)[C@@H](O)[C@@]3(C)O)c2n1 | > 100 | > 100 | > 10 | > 10 | > 10 | > 100 | – | – | –
CCOC(=O)[C@H](C)NP(=O)(OC[C@H]1O[C@@H](n2cnc3c(N)nc(N=[N+]=[N-])nc32)[C@](C)(O)[C@@H]1O)Oc1ccccc1 (stereo partly drawn) | > 100 | > 100 | > 10 | 2.3 | 3 | > 100 | metabolite_detected | metabolite_detected | metabolite_detected
CCOC(=O)[C@H](C)NP(=O)(OC[C@H]1O[C@@H](n2cnc3c(OC)nc(O)nc32)[C@](C)(O)[C@@H]1O)Oc1ccccc1 (stereo partly drawn) | > 100 | > 100 | > 10 | > 10 | > 10 | > 100 | – | – | –
C[C@@]1(O)[C@H](O)[C@@H](CO)O[C@H]1n1cnc2c(N)nc(ONC(=O)OCc3ccccc3)nc21 | > 100 | > 100 | > 10 | > 10 | > 10 | > 100 | – | – | –
